Results from ChEMBL document CHEMBL2331350, “Conjugation to 4-aminoquinoline improves the anti-trypanosomal activity of Deferiprone-type iron chelators” (Bioorg Med Chem, 2013).
Calls of active or inactive are those of the source. The rule behind the calls is not given here.

Experiments:
[1] = tested on: Leishmania infantum; assay: Antileishmanial activity against Leishmania infantum MHOM/BR/1972/LD promastigotes after 48 hrs by MTT assay; type: functional
[2] = Cytotoxicity against human HL60 cells by alamar blue assay; type: cell-based, HL-60
In short: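 HL-60 cells in RPMI 1640 with 2 mM L-glutamine and 16.7% FBS at 37 °C, 5% CO2, seeded at 10⁵ cells/mL. Viability with Alamar Blue read as in the T. brucei assay (570 nm, reference 630 nm); GI50.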

[3] = tested on: Trypanosoma brucei; assay: Antitrypanosomal activity against Trypanosoma brucei TC211 after 24 hrs by alamar blue assay; type: functional; details: TC211, 24 h
In short: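 Bloodstream T. brucei TC211 in Baltz medium with 16.7% heat-inactivated FBS, seeded at 10⁴ cells/mL with compounds in DMSO (final 0.5%; DMSO-only controls). Alamar Blue added after 24 h, then 48 h incubation; absorbance 570 nm, reference 630 nm. Melarsoprol positive control; GI50 with 95% CI.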

[4] = tested on: Trypanosoma cruzi; assay: Antitrypanosomal activity against Trypanosoma cruzi trypomastigotes after 24 hrs by MTT assay; type: functional
In short: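 T. cruzi trypomastigotes counted by hemocytometer, seeded at 1 × 10⁶ per well; compounds up to 100 µM for 24 h at 37 °C, 5% CO2. Viability from MTT conversion to formazan. Benznidazole positive control; GI50 with 95% CI.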

[5] = tested on: Trypanosoma brucei; assay: Iron cheating activity in Trypanosoma brucei bloodstream forms assessed as increase in fluorescein-labeled transferrin at 25 uM in presence of 16.7% heat inactivated FBS after 24 hrs by flow cytometry relative to untreated control; type: functional
In short: (§1)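 Bloodstream T. brucei (5 × 10⁵/mL) exposed 24 h in Baltz medium/16.7% heat-inactivated FBS to 50 µM chelator, 25 µM DFO or DMSO control. Washed cells then given 50 µg/mL fluorescein-transferrin in Baltz/2% BSA for 2 h, washed, fixed in 2% formaldehyde/0.05% glutaraldehyde, analysed by flow cytometry.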

[6] = Iron cheating activity assessed as pFe3+ value at pH 7.45 by spectrophotometry; type: functional
In short: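 Automated spectrophotometric titration at 25 °C, 0.1 M KCl, pH 2–12 in 0.1-unit steps, 5 min equilibration for stability constants, 50 mm cuvette; […], total iron 1 mM; data fitted with pHab; pFe³⁺ defined at 10⁻⁶ M metal and 10⁻⁵ M ligand.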

[7] = tested on: Plasmodium falciparum; assay: Antimalarial activity against Plasmodium falciparum ITG2G1; type: functional
[8] = Cytotoxicity against human K562 cells; type: cell-based
[9] = Lipophilicity, log P of the compound; type: physicochemical; details: octanol/water
[10] = Selectivity index, ratio of GI50 for human K562 cells to GI50 for Plasmodium falciparum ITG2G1; type: toxicity, cell-based; details: read-out: RatioGI50
[11] = Selectivity index, ratio of GI50 for human HL60 cells to GI50 for Trypanosoma brucei TC211; type: toxicity, cell-based, HL-60; details: read-out: RatioGI50
[12] = Selectivity index, ratio of GI50 for human HL60 cells to GI50 for Leishmania infantum MHOM/BR/1972/LD promastigotes; type: toxicity, cell-based, HL-60; details: read-out: RatioGI50
[13] = Selectivity index, ratio of GI50 for human HL60 cells to GI50 for Trypanosoma cruzi trypomastigotes; type: toxicity, cell-based, HL-60; details: read-out: RatioGI50
[14] = tested on: Trypanosoma cruzi; assay: Antitrypanosomal activity against Trypanosoma cruzi trypomastigotes after 24 hrs by MTT assay relative to Deferiprone; type: functional
[15] = tested on: Trypanosoma brucei; assay: Antitrypanosomal activity against Trypanosoma brucei TC211 after 24 hrs by alamar blue assay relative to Deferiprone; type: functional
[16] = tested on: Trypanosoma brucei; assay: Antitrypanosomal activity against Trypanosoma brucei TC211 after 24 hrs by alamar blue assay relative to Chloroquine; type: functional
[17] = tested on: Trypanosoma cruzi; assay: Antitrypanosomal activity against Trypanosoma cruzi trypomastigotes after 24 hrs by MTT assay relative to Chloroquine; type: functional
[18] = tested on: Leishmania infantum; assay: Antileishmanial activity against Leishmania infantum MHOM/BR/1972/LD intracellular amastigotes at 60 uM after 120 hrs by light microscopy
[19] = tested on: Trypanosoma brucei; assay: Iron cheating activity in Trypanosoma brucei bloodstream forms assessed as increase in fluorescein-labeled transferrin at 50 uM in presence of 16.7% heat inactivated FBS after 24 hrs by flow cytometry relative to untreated control; type: functional; in short: as §1
[20] = tested on: Trypanosoma brucei; assay: Antitrypanosomal activity against Trypanosoma brucei TC211 after 24 hrs in presence of FeCl3 by alamar blue assay; type: functional, organism-based

| SMILES | GI50 [1] | GI50 [2] | GI50 [3] | GI50 [4] | GI50 [7] | GI50 [8] | logP [9] | selectivity ratio [10] | other results |
| --- | --- | --- | --- | --- | --- | --- | --- | --- | --- |
| C[C@@H]1[C@H](O)[C@@H](C)/C=C/C=C/C=C/C=C/C=C/C=C/C=C/[C@H](O[C@@H]2O[C@H](C)[C@@H](O)[C@H](N)[C@@H]2O)C[C@@H]2O[C@](O)(C[C@@H](O)C[C@@H](O)[C@H](O)CC[C@@H](O)C[C@@H](O)CC(=O)O[C@H]1C)C[C@H](O)[C@H]2C(=O)O [AMPHOTERICIN B] | 0.17 µM |  |  |  |  |  |  |  |  |
| NCCCCNc1ccnc2cc(Cl)ccc12 | 42.4 µM | > 100 µM | 15.8 µM | 46.3 µM |  |  |  |  |  |
| CC(=O)N(O)CCCCCNC(=O)CCC(=O)N(O)CCCCCNC(=O)CCC(=O)N(O)CCCCCN [DEFEROXAMINE] | 150 µM | 18.4 µM | 2.9 µM |  | 28 µM | 33.1 µM |  |  | fold change (FC) [5]: 2; Activity [6]: 26.6 |
| CCN(CC)CCCC(C)Nc1ccnc2cc(Cl)ccc12 (configuration not stated) [CHLOROQUINE] | 3.7 µM |  | 15.6 µM | 22.2 µM |  |  |  |  |  |
| Cc1cc(NCCCCn2ccc(=O)c(O)c2C)c2ccccc2n1 |  |  |  |  | 9 µM | 204 µM | -0.48 | 23 | Activity [6]: 21.1 |
| CCCCCCCCn1ccc(=O)c(O)c1C | 3.2 µM | 11.2 µM | 3.6 µM | 3 µM |  |  |  |  | selectivity ratio [11]: 3; selectivity ratio [12]: 4; selectivity ratio [13]: 4 |
| Cc1c(O)c(=O)ccn1CCCNc1ccnc2cc(Cl)ccc12 |  |  |  |  |  |  | 1.32 |  |  |
| Nc1nc(N)nc(Nc2ccc([As]3SCC(CO)S3)cc2)n1 (configuration not stated) [MELARSOPROL] |  |  | 0.0038 µM |  |  |  |  |  |  |
| O=C(Cn1ccnc1[N+](=O)[O-])NCc1ccccc1 [BENZNIDAZOLE] |  |  |  | 441 µM |  |  |  |  |  |
| Cc1c(O)c(=O)ccn1CCCCNc1ccnc2cc(Cl)ccc12 | 27.1 µM | 50.3 µM | 3.8 µM | 6.5 µM | 2.4 µM | 38.2 µM | 1.4 | 16 | selectivity ratio [11]: 13; selectivity ratio [12]: 2; Ratio [14]: >15; Ratio [15]: >25; Ratio [16]: 4; Ratio [17]: 4; selectivity ratio [13]: 8; Activity [18]: inactive |
| Cc1c(O)c(=O)ccn1CCN | > 100 µM | 111 µM | > 100 µM | > 100 µM |  |  |  |  |  |
| Cc1cc(NC(=O)CCCn2ccc(=O)c(O)c2C)c2ccccc2n1 |  |  |  |  | 6 µM | 128 µM | 1.28 | 21 |  |
| Cc1c(O)c(=O)ccn1CCCCNc1ccnc2ccccc12 | > 100 µM | > 100 µM | 7.6 µM | > 100 µM | 1.6 µM | 27.1 µM | 1.25 | 17 | fold change (FC) [19]: 1.6; selectivity ratio [11]: > 13; Activity [20]: inactive |
| Cc1c(O)c(=O)ccn1C [DEFERIPRONE] | > 100 µM | > 100 µM | > 100 µM | > 100 µM | 67 µM |  |  |  | Activity [6]: 19.3 |
| Cc1c(O)c(=O)ccn1CCNc1ccnc2cc(Cl)ccc12 |  |  |  |  | 7 µM | 182 µM | 1.08 | 26 |  |
| CCCCCCCCCCn1ccc(=O)c(O)c1C | 0.7 µM | 6.3 µM | 1.4 µM | 0.8 µM |  |  |  |  | selectivity ratio [11]: 5; selectivity ratio [12]: 9; selectivity ratio [13]: 8 |
